In ChEMBL document CHEMBL3414425, “Synthesis and biological evaluation of new imidazo[2,1-b][1,3,4]thiadiazole-benzimidazole derivatives” (Eur J Med Chem, 2015):
Converted amounts (≈) assume the structure as drawn. The source made the active and inactive calls. The calls are words filed in the database; no cut-off is given here.

Key:
[1] = test system: Mycobacterium tuberculosis; experiment: Antitubercular activity against Mycobacterium tuberculosis H37Rv ATCC 27294/XDR-TB incubated for 28 days by agar dilution method; type: functional; conditions: 672 h
Method in brief: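 Agar dilution: two-fold dilutions in Middlebrook 7H11 agar with OADC. Inoculum from fresh 7H11/OADC slants adjusted to 1 mg/mL wet weight in 0.05% Tween 80 saline, diluted 10^-2 (~10⁷ cfu/mL); 5 µL spotted per tube. Incubated 37 °C; MIC, lowest concentration fully inhibiting growth, read after 28 days, in triplicate.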

[2] = test system: Escherichia coli; experiment: Antibacterial activity against Escherichia coli at 1 mg/ml incubated for 18 hrs by well plate technique; type: functional; conditions: for zone of inhibition at 1000 µg/mL: read-out: DIZ
Method in brief: (§1)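 Bacteria kept on nutrient agar at 37 °C, grown statically in nutrient broth (start ~10-100 cfu/mL) at 37 °C for 18-24 h. Suspensions diluted in saline and spread on nutrient agar, then wells cut with a cork borer. Compound in DMSO at 1 or 0.5 mg/mL added to wells, 37 °C, 18 h. Inhibition zone diameter measured minus DMSO value; triplicate; streptomycin standard.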

[3] = test system: Escherichia coli; experiment: Antibacterial activity against Escherichia coli at 0.5 mg/ml incubated for 18 hrs by well plate technique; type: functional; conditions: for zone of inhibition at 500 µg/mL: read-out: DIZ; method in brief: as §1
[4] = test system: Staphylococcus aureus; experiment: Antibacterial activity against Staphylococcus aureus at 1 mg/ml incubated for 18 hrs by well plate technique; type: functional; conditions: for zone of inhibition at 1000 µg/mL: read-out: DIZ; method in brief: as §1
[5] = test system: Staphylococcus aureus; experiment: Antibacterial activity against Staphylococcus aureus at 0.5 mg/ml incubated for 18 hrs by well plate technique; type: functional; conditions: for zone of inhibition at 500 µg/mL: read-out: DIZ; method in brief: as §1
[6] = test system: Pseudomonas aeruginosa; experiment: Antibacterial activity against Pseudomonas aeruginosa at 1 mg/ml incubated for 18 hrs by well plate technique; type: functional; conditions: for zone of inhibition at 1000 µg/mL: read-out: DIZ; method in brief: as §1
[7] = test system: Pseudomonas aeruginosa; experiment: Antibacterial activity against Pseudomonas aeruginosa at 0.5 mg/ml incubated for 18 hrs by well plate technique; type: functional; conditions: for zone of inhibition at 500 µg/mL: read-out: DIZ; method in brief: as §1
[8] = test system: Salmonella typhi; experiment: Antibacterial activity against Salmonella typhi at 1 mg/ml incubated for 18 hrs by well plate technique; type: functional; conditions: for diameter of the inhibition zone (DIZ): Salmonella enterica subsp. enterica serovar Typhi; for zone of inhibition at 1000 µg/mL: Salmonella enterica, read-out: DIZ
Method in brief: (§2)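 Well diffusion on nutrient agar; strains kept on nutrient agar at 37 °C, grown statically in nutrient broth 18-24 h at 37 °C, diluted in saline, 0.1 ml spread per plate. Compounds in DMSO at 1 and 0.5 mg/mL added to cork-bored wells; 18 h at 37 °C. Inhibition zone diameter measured, DMSO value subtracted; triplicate; streptomycin reference.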

[9] = test system: Salmonella typhi; experiment: Antibacterial activity against Salmonella typhi at 0.5 mg/ml incubated for 18 hrs by well plate technique; type: functional; conditions: for diameter of the inhibition zone (DIZ): Salmonella enterica subsp. enterica serovar Typhi; for zone of inhibition at 500 µg/mL: Salmonella enterica, read-out: DIZ; method in brief: as §2
[10] = test system: Aspergillus flavus; experiment: Antifungal activity against Aspergillus flavus at 1 mg/ml incubated for 3 days; type: functional; conditions: for zone of inhibition at 1000 µg/mL: 72 h, read-out: IZ
Method in brief: (§3)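 Well plate method on potato dextrose agar. Fungal stock suspended in distilled water with Tween 80 and swabbed over plates. Samples in DMSO at 1 and 0.5 mg/mL added to wells, incubated 25 °C for 3 days, then scored for inhibition zones; fluconazole standard.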

[11] = test system: Aspergillus flavus; experiment: Antifungal activity against Aspergillus flavus at 0.5 mg/ml incubated for 3 days; type: functional; conditions: for zone of inhibition at 500 µg/mL: 72 h, read-out: IZ; method in brief: as §3
[12] = test system: Chrysosporium keratinophilum; experiment: Antifungal activity against Chrysosporium keratinophilum at 1 mg/ml incubated for 3 days; type: functional; conditions: for zone of inhibition at 1000 µg/mL: 72 h, read-out: IZ; method in brief: as §3
[13] = test system: Chrysosporium keratinophilum; experiment: Antifungal activity against Chrysosporium keratinophilum at 0.5 mg/ml incubated for 3 days; type: functional; conditions: for zone of inhibition at 500 µg/mL: 72 h, read-out: IZ; method in brief: as §3
[14] = test system: Candida albicans; experiment: Antifungal activity against Candida albicans at 1 mg/ml incubated for 3 days; type: functional; conditions: for zone of inhibition at 1000 µg/mL: 72 h, read-out: IZ; method in brief: as §3
[15] = test system: Candida albicans; experiment: Antifungal activity against Candida albicans at 0.5 mg/ml incubated for 3 days; type: functional; conditions: for zone of inhibition at 500 µg/mL: 72 h, read-out: IZ; method in brief: as §3
[16] = Antioxidant activity assessed as DPPH radical scavenging activity incubated for 10 mins by UV-visible spectrometry; type: physicochemical
Method in brief: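 DPPH free-radical scavenging; absorbance read at 517 nm against a methanol blank. % scavenging = (A control − A sample)/A control × 100.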

Structure (SMILES) | MIC [1] [µg/mL] | diameter of the inhibition zone (DIZ) [2] | diameter of the inhibition zone (DIZ) [3] | diameter of the inhibition zone (DIZ) [4] | diameter of the inhibition zone (DIZ) [5] | diameter of the inhibition zone (DIZ) [6] | diameter of the inhibition zone (DIZ) [7] | diameter of the inhibition zone (DIZ) [8] | diameter of the inhibition zone (DIZ) [9] | inhibition zone (IZ) [10] | inhibition zone (IZ) [11] | inhibition zone (IZ) [12] | inhibition zone (IZ) [13] | inhibition zone (IZ) [14] | inhibition zone (IZ) [15] | inhibition (INH) [16] [%] | also measured
COc1ccc(-c2nc3sc(-c4ccccc4Cl)nn3c2-c2nc3cc([N+](=O)[O-])ccc3[nH]2)cc1 | 50 (≈ 99.4 µM) | inactive | inactive | inactive | inactive | inactive | inactive | inactive | inactive | inactive | inactive | inactive | inactive | inactive | inactive | 22.1 | –
COc1ccc(-c2nc3sc(-c4ccc(F)cc4)nn3c2-c2nc3ccccc3[nH]2)cc1 | 12.5 (≈ 28.3 µM) | inactive | inactive | inactive | inactive | inactive | inactive | inactive | inactive | inactive | inactive | inactive | inactive | inactive | inactive | 25.4 | –
COc1ccc(-c2nc3sc(-c4ccc(C)cc4)nn3c2-c2nc3ccccc3[nH]2)cc1 | 12.5 (≈ 28.6 µM) | inactive | inactive | inactive | inactive | inactive | inactive | inactive | inactive | inactive | inactive | inactive | inactive | inactive | inactive | 21.6 | –
COc1ccc(-c2nc3sc(C)nn3c2-c2nc3cc([N+](=O)[O-])ccc3[nH]2)cc1 | 12.5 (≈ 30.8 µM) | inactive | inactive | inactive | inactive | inactive | inactive | inactive | inactive | – | – | – | – | – | – | 22.6 | zone of inhibition at 1000 µg/mL [10]: 2 mm; zone of inhibition at 500 µg/mL [11]: 1 mm; zone of inhibition at 1000 µg/mL [12]: 3 mm; zone of inhibition at 500 µg/mL [13]: 2 mm; zone of inhibition at 1000 µg/mL [14]: 2 mm; zone of inhibition at 500 µg/mL [15]: 1 mm
Cc1ccc(-c2nc3sc(-c4ccc(Cl)cc4)nn3c2-c2nc3cc(Cl)ccc3[nH]2)cc1 | 25 (≈ 52.5 µM) | – | – | – | – | – | – | – | – | – | – | – | – | – | – | 31.9 | zone of inhibition at 1000 µg/mL [2]: 4 mm; zone of inhibition at 500 µg/mL [3]: 2 mm; zone of inhibition at 1000 µg/mL [4]: 3 mm; zone of inhibition at 500 µg/mL [5]: 3 mm; zone of inhibition at 1000 µg/mL [6]: 4 mm; zone of inhibition at 500 µg/mL [7]: 3 mm; zone of inhibition at 1000 µg/mL [8]: 3 mm; zone of inhibition at 500 µg/mL [9]: 2 mm; zone of inhibition at 1000 µg/mL [10]: 3 mm; zone of inhibition at 500 µg/mL [11]: 2 mm; zone of inhibition at 1000 µg/mL [12]: 3 mm; zone of inhibition at 500 µg/mL [13]: 2 mm; zone of inhibition at 1000 µg/mL [14]: 4 mm; zone of inhibition at 500 µg/mL [15]: 3 mm
CC[C@@H](CO)NCCN[C@@H](CC)CO [ETHAMBUTOL] | 3.13 (≈ 15.3 µM) | – | – | – | – | – | – | – | – | – | – | – | – | – | – | – | –
Cc1nn2c(-c3nc4cc([N+](=O)[O-])ccc4[nH]3)c(-c3ccc(Cl)cc3)nc2s1 | 50 (≈ 122 µM) | – | – | – | – | – | – | – | – | inactive | inactive | inactive | inactive | inactive | inactive | 29.8 | zone of inhibition at 1000 µg/mL [2]: 6 mm; zone of inhibition at 500 µg/mL [3]: 4 mm; zone of inhibition at 1000 µg/mL [4]: 9 mm; zone of inhibition at 500 µg/mL [5]: 7 mm; zone of inhibition at 1000 µg/mL [6]: 8 mm; zone of inhibition at 500 µg/mL [7]: 5 mm; zone of inhibition at 1000 µg/mL [8]: 6 mm; zone of inhibition at 500 µg/mL [9]: 4 mm
Cc1cc(C(C)(C)C)c(O)c(C(C)(C)C)c1 [BUTYLATED HYDROXYTOLUENE] | – | – | – | – | – | – | – | – | – | – | – | – | – | – | – | 88.6 | –
COc1ccc(-c2nc3sc(-c4ccc(C)cc4)nn3c2-c2nc3cc([N+](=O)[O-])ccc3[nH]2)cc1 | 12.5 (≈ 25.9 µM) | inactive | inactive | inactive | inactive | inactive | inactive | inactive | inactive | inactive | inactive | inactive | inactive | inactive | inactive | 25.1 | –
Cc1ccc(-c2nn3c(-c4nc5ccccc5[nH]4)c(-c4ccc(F)cc4)nc3s2)cc1 | 12.5 (≈ 29.4 µM) | – | – | – | – | – | – | – | – | – | – | – | – | – | – | 22.6 | zone of inhibition at 1000 µg/mL [2]: 13 mm; zone of inhibition at 500 µg/mL [3]: 9 mm; zone of inhibition at 1000 µg/mL [4]: 14 mm; zone of inhibition at 500 µg/mL [5]: 11 mm; zone of inhibition at 1000 µg/mL [6]: 13 mm; zone of inhibition at 500 µg/mL [7]: 10 mm; zone of inhibition at 1000 µg/mL [8]: 15 mm; zone of inhibition at 500 µg/mL [9]: 13 mm; zone of inhibition at 1000 µg/mL [10]: 6 mm; zone of inhibition at 500 µg/mL [11]: 4 mm; zone of inhibition at 1000 µg/mL [12]: 5 mm; zone of inhibition at 500 µg/mL [13]: 3 mm; zone of inhibition at 1000 µg/mL [14]: 6 mm; zone of inhibition at 500 µg/mL [15]: 4 mm
CN[C@@H]1[C@H](O[C@H]2[C@H](O[C@H]3[C@H](O)[C@@H](O)[C@H](N=C(N)N)[C@@H](O)[C@@H]3N=C(N)N)O[C@@H](C)[C@]2(O)C=O)O[C@@H](CO)[C@H](O)[C@H]1O [STREPTOMYCIN] | – | – | – | – | – | – | – | – | – | – | – | – | – | – | – | – | zone of inhibition at 1000 µg/mL [2]: 18.6 mm; zone of inhibition at 500 µg/mL [3]: 14.3 mm; zone of inhibition at 1000 µg/mL [4]: 16.8 mm; zone of inhibition at 500 µg/mL [5]: 12.5 mm; zone of inhibition at 1000 µg/mL [6]: 16.7 mm; zone of inhibition at 500 µg/mL [7]: 13.6 mm; zone of inhibition at 1000 µg/mL [8]: 17.2 mm; zone of inhibition at 500 µg/mL [9]: 15.7 mm
OC(Cn1cncn1)(Cn1cncn1)c1ccc(F)cc1F [FLUCONAZOLE] | – | – | – | – | – | – | – | – | – | – | – | – | – | – | – | – | zone of inhibition at 1000 µg/mL [10]: 14 mm; zone of inhibition at 500 µg/mL [11]: 10 mm; zone of inhibition at 1000 µg/mL [12]: 16 mm; zone of inhibition at 500 µg/mL [13]: 14 mm; zone of inhibition at 1000 µg/mL [14]: 23 mm; zone of inhibition at 500 µg/mL [15]: 20 mm
NNC(=O)c1ccncc1 [ISONIAZID] | 0.1 (≈ 0.729 µM) | – | – | – | – | – | – | – | – | – | – | – | – | – | – | – | –
NC(=O)c1cnccn1 [PYRAZINAMIDE] | 50 (≈ 406 µM) | – | – | – | – | – | – | – | – | – | – | – | – | – | – | – | –
